ChEMBL document CHEMBL1157843, “Synthesis and anticonvulsant activity of a new 6-alkoxy-[1,2,4]triazolo[4,3-b]pyridazine” (Eur J Med Chem, 2010)
Calls of active or inactive are those of the source. No cut-off for these calls is given here.

tested on: Mus musculus; assay: Anticonvulsant in mouse assessed as protection against maximum electric stimulus-induced seizures at 100 mg/kg, ip after 4 hrs; assay type: functional, organism-based; set-up: dose 100 mg/kg; conditions: not given
Summary of the method: (§1)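 Phase-I qualitative MES screen following NIH ADD protocol. KunMing mice (18–25 g), three per dose, test agent in polyethylene glycol-400 i.p. at 30, 100 or 300 mg/kg. Protection assessed 0.5 h and 4 h after dosing; scored as animals protected/animals tested.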

| SMILES | Activity |
| --- | --- |
| COc1ccc(Oc2ccc3nncn3n2)cc1 | inactive |
| Cc1cccc(Oc2ccc3nncn3n2)c1 | inactive |

tested on: Mus musculus; assay: Anticonvulsant in mouse assessed as protection against maximum electric stimulus-induced seizures at 30 mg/kg, ip after 4 hrs; assay type: functional, organism-based; set-up: dose 30 mg/kg; conditions: not given; summary of the method: as §1

| SMILES | Activity |
| --- | --- |
| Fc1ccc(Oc2ccc3nncn3n2)cc1 | inactive |
| CCCCCOc1ccc2nncn2n1 | inactive |
| CCCCCCCCOc1ccc2nncn2n1 | inactive |
| CCCCCCOc1ccc2nncn2n1 | inactive |
| CCCCCCCOc1ccc2nncn2n1 | inactive |

tested on: Mus musculus; assay: Neurotoxicity against mouse at 100 mg/kg, ip after 0.5 hrs by rotarod ataxia test; assay type: toxicity, organism-based; set-up: dose 100 mg/kg, route intraperitoneal; conditions: in vivo
Summary of the method: (§2)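 Phase-I rotarod ataxia screen per NIH ADD protocol. KunMing mice (18–25 g), three per dose, test agent in polyethylene glycol-400 i.p. at 30, 100 or 300 mg/kg. Neurological deficit read 30 min and 4 h after dosing; scored as animals showing toxicity/animals tested.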

| SMILES | Activity |
| --- | --- |
| CCCCCCCCOc1ccc2nncn2n1 | Toxic |
| COc1ccc(Oc2ccc3nncn3n2)cc1 | Non-toxic |
| Cc1cccc(Oc2ccc3nncn3n2)c1 | Non-toxic |

tested on: Mus musculus; assay: Neurotoxicity against mouse at 30 mg/kg, ip after 0.5 hrs by rotarod ataxia test; assay type: toxicity, organism-based; set-up: dose 30 mg/kg, route intraperitoneal; conditions: in vivo; summary of the method: as §2

| SMILES | Activity |
| --- | --- |
| Fc1ccc(Oc2ccc3nncn3n2)cc1 | Non-toxic |
| Clc1cccc(Oc2ccc3nncn3n2)c1 | Non-toxic |
| CCCCCOc1ccc2nncn2n1 | Toxic |
| CCCCCCOc1ccc2nncn2n1 | Toxic |
| CCCCCCCOc1ccc2nncn2n1 | Toxic |
| Clc1ccc(Oc2ccc3nncn3n2)cc1 | Non-toxic |

tested on: Mus musculus; assay: Neurotoxicity against mouse at 100 mg/kg, ip after 4 hrs by rotarod ataxia test; assay type: toxicity, organism-based; set-up: dose 100 mg/kg, route intraperitoneal; conditions: in vivo; summary of the method: as §2

| SMILES | Activity |
| --- | --- |
| CCCCCCCCOc1ccc2nncn2n1 | Non-toxic |
| COc1ccc(Oc2ccc3nncn3n2)cc1 | Non-toxic |
| Cc1cccc(Oc2ccc3nncn3n2)c1 | Non-toxic |

tested on: Mus musculus; assay: Neurotoxicity against mouse at 30 mg/kg, ip after 4 hrs by rotarod ataxia test; assay type: toxicity, organism-based; set-up: dose 30 mg/kg, route intraperitoneal; conditions: in vivo; summary of the method: as §2

| SMILES | Activity |
| --- | --- |
| Fc1ccc(Oc2ccc3nncn3n2)cc1 | Non-toxic |
| Clc1cccc(Oc2ccc3nncn3n2)c1 | Non-toxic |
| CCCCCOc1ccc2nncn2n1 | Non-toxic |
| CCCCCCOc1ccc2nncn2n1 | Non-toxic |
| CCCCCCCOc1ccc2nncn2n1 | Non-toxic |
| Clc1ccc(Oc2ccc3nncn3n2)cc1 | Non-toxic |

tested on: Mus musculus; assay: Anticonvulsant in ip dosed mouse assessed as protection against maximum electric stimulus-induced seizures; assay type: functional; conditions: not given
Summary of the method: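 Phase-II quantitation in KunMing mice (18–25 g), vehicle polyethylene glycol-400. Groups of 10 received a range of i.p. doses until at least three points fell within 10–90% MES protection or minimal rotarod neurotoxicity. ED50, TD50 and 95% confidence intervals computed from regression by an NINDS program. PI = TD50/ED50.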

| SMILES | ED50 |
| --- | --- |
| Fc1ccc(Oc2ccc3nncn3n2)cc1 | 38 mg/kg |
| CCC1(c2ccccc2)C(=O)NC(=O)NC1=O [PHENOBARBITAL] | 21.8 mg/kg |
| Clc1cccc(Oc2ccc3nncn3n2)c1 | 39.4 mg/kg |
| CCCCCOc1ccc2nncn2n1 | 39.4 mg/kg |
| CCCCCCCCOc1ccc2nncn2n1 | > 100 mg/kg |
| CCCCCCOc1ccc2nncn2n1 | 32.9 mg/kg |
| CCCCCCCOc1ccc2nncn2n1 | 42.4 mg/kg |
| NC(=O)N1c2ccccc2C=Cc2ccccc21 [CARBAMAZEPINE] | 8.8 mg/kg |
| COc1ccc(Oc2ccc3nncn3n2)cc1 | > 100 mg/kg |
| Clc1ccc(Oc2ccc3nncn3n2)cc1 | 36.7 mg/kg |
| Cc1cccc(Oc2ccc3nncn3n2)c1 | > 100 mg/kg |

tested on: not listed separately; assay: Neurotoxicity against ip dosed mouse by rotarod ataxia test; assay type: toxicity, organism-based; conditions: in vivo

| SMILES | TD50 |
| --- | --- |
| Fc1ccc(Oc2ccc3nncn3n2)cc1 | 317 mg/kg |
| Clc1cccc(Oc2ccc3nncn3n2)c1 | 228 mg/kg |
| CCCCCOc1ccc2nncn2n1 | 70.4 mg/kg |
| CCCCCCOc1ccc2nncn2n1 | 60.8 mg/kg |
| CCCCCCCOc1ccc2nncn2n1 | 73 mg/kg |
| Clc1ccc(Oc2ccc3nncn3n2)cc1 | 394 mg/kg |

tested on: Mus musculus; assay: Protective index, ratio of TD50 for ip dosed mouse to ED50 for maximum electric stimulus-induced seizure in ip dosed mouse; assay type: functional; conditions: not given

| SMILES | PI |
| --- | --- |
| Fc1ccc(Oc2ccc3nncn3n2)cc1 | 8.3 |
| Clc1cccc(Oc2ccc3nncn3n2)c1 | 5.8 |
| CCCCCOc1ccc2nncn2n1 | 1.79 |
| CCCCCCOc1ccc2nncn2n1 | 1.8 |
| CCCCCCCOc1ccc2nncn2n1 | 1.7 |
| Clc1ccc(Oc2ccc3nncn3n2)cc1 | 10.7 |

species: Mus musculus; assay: Sedative-hypnotic activity in mouse assessed as reduction in righting reflex; assay type: organism-based; conditions: in vivo
Summary of the method: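 Phase-III work in KunMing mice: behaviour observed at intervals up to 24 h after i.p. TD50, 2TD50 and 4TD50 doses. […] Ratio taken as HD50 divided by i.p. MES ED50.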

| SMILES | HD50 |
| --- | --- |
| NC(=O)N1c2ccccc2C=Cc2ccccc21 [CARBAMAZEPINE] | 172 mg/kg |

tested on: Mus musculus; assay: Anticonvulsant activity in mouse assessed as inhibition of PTZ-induced clonic seizure at 50 mg/kg, ip administered 30 mins prior to PTZ challenge measured after 0.5 hrs; assay type: functional; conditions: route intraperitoneal
Summary of the method: (§3)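 KunMing mice, 18–25 g, groups of 10; test agent in polyethylene glycol-400 given i.p. 30 min before convulsant. PTZ 85 mg/kg s.c., 3-MP 40 mg/kg s.c., isoniazid 250 mg/kg i.p.; doses chosen to induce seizures in at least 97% of animals. Individual cages, 30 min observation; clonic seizures, tonic seizures and lethality recorded.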

| SMILES | inhibition in vivo at 50 mg/kg |
| --- | --- |
| NC(=O)N1c2ccccc2C=Cc2ccccc21 [CARBAMAZEPINE] | 100% |

tested on: Mus musculus; assay: Anticonvulsant activity in mouse assessed as inhibition of PTZ-induced tonic seizure at 50 mg/kg, ip administered 30 mins prior to PTZ challenge measured after 0.5 hrs; assay type: functional; conditions: route intraperitoneal; summary of the method: as §3

| SMILES | inhibition in vivo at 50 mg/kg |
| --- | --- |
| NC(=O)N1c2ccccc2C=Cc2ccccc21 [CARBAMAZEPINE] | 0% |

tested on: Mus musculus; assay: Anticonvulsant activity in mouse assessed as reduction of PTZ-induced lethality at 50 mg/kg, ip administered 30 mins prior to PTZ challenge measured after 0.5 hrs; assay type: functional; set-up: scale not given: the % may be the effect or the level left; conditions: route intraperitoneal

| SMILES | Activity |
| --- | --- |
| NC(=O)N1c2ccccc2C=Cc2ccccc21 [CARBAMAZEPINE] | 0% |

tested on: Mus musculus; assay: Anticonvulsant activity in mouse assessed as inhibition of isoniazid-induced clonic seizure at 50 mg/kg, ip administered 30 mins prior to isoniazid challenge measured after 0.5 hrs; assay type: functional; conditions: route intraperitoneal; summary of the method: as §3

| SMILES | inhibition in vivo at 50 mg/kg |
| --- | --- |
| NC(=O)N1c2ccccc2C=Cc2ccccc21 [CARBAMAZEPINE] | 40% |

tested on: Mus musculus; assay: Anticonvulsant activity in mouse assessed as inhibition of isoniazid-induced tonic seizure at 50 mg/kg, ip administered 30 mins prior to isoniazid challenge measured after 0.5 hrs; assay type: functional; conditions: route intraperitoneal; summary of the method: as §3

| SMILES | inhibition in vivo at 50 mg/kg |
| --- | --- |
| NC(=O)N1c2ccccc2C=Cc2ccccc21 [CARBAMAZEPINE] | 0% |

tested on: Mus musculus; assay: Anticonvulsant activity in mouse assessed as reduction of isoniazid-induced lethality at 50 mg/kg, ip administered 30 mins prior to isoniazid challenge measured after 0.5 hrs; assay type: functional; set-up: scale not given: the % may be the effect or the level left; conditions: route intraperitoneal

| SMILES | Activity |
| --- | --- |
| NC(=O)N1c2ccccc2C=Cc2ccccc21 [CARBAMAZEPINE] | 0% |

tested on: Mus musculus; assay: Anticonvulsant activity in mouse assessed as inhibition of 3-mercaptopropionic acid-induced clonic seizure at 50 mg/kg, ip administered 30 mins prior to 3-mercaptopropionic acid challenge measured after 0.5 hrs; assay type: functional; conditions: route intraperitoneal; summary of the method: as §3

| SMILES | inhibition in vivo at 50 mg/kg |
| --- | --- |
| NC(=O)N1c2ccccc2C=Cc2ccccc21 [CARBAMAZEPINE] | 80% |

tested on: Mus musculus; assay: Anticonvulsant activity in mouse assessed as inhibition of 3-mercaptopropionic acid-induced tonic seizure at 50 mg/kg, ip administered 30 mins prior to 3-mercaptopropionic acid challenge measured after 0.5 hrs; assay type: functional; conditions: route intraperitoneal; summary of the method: as §3

| SMILES | inhibition in vivo at 50 mg/kg |
| --- | --- |
| NC(=O)N1c2ccccc2C=Cc2ccccc21 [CARBAMAZEPINE] | 0% |

tested on: Mus musculus; assay: Anticonvulsant activity in mouse assessed as reduction of 3-mercaptopropionic acid-induced lethality at 50 mg/kg, ip administered 30 mins prior to 3-mercaptopropionic acid challenge measured after 0.5 hrs; assay type: functional; set-up: scale not given: the % may be the effect or the level left; conditions: route intraperitoneal

| SMILES | Activity |
| --- | --- |
| NC(=O)N1c2ccccc2C=Cc2ccccc21 [CARBAMAZEPINE] | 10% |

tested on: Mus musculus; assay: Anticonvulsant activity in mouse assessed as inhibition of thiosemicarbazide-induced clonic seizure at 50 mg/kg, ip administered 30 mins prior to thiosemicarbazide challenge measured after 2.5 hrs; assay type: functional; conditions: route intraperitoneal
Summary of the method: (§4)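 KunMing mice (18–25 g), groups of 10, pretreated i.p. with test agent in polyethylene glycol-400 30 min before thiosemicarbazide 50 mg/kg i.p. Animals kept in individual cages and watched for 2 h 30 min, noting clonic seizures, tonic seizures and lethality.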

| SMILES | inhibition in vivo at 50 mg/kg |
| --- | --- |
| NC(=O)N1c2ccccc2C=Cc2ccccc21 [CARBAMAZEPINE] | 90% |

tested on: Mus musculus; assay: Anticonvulsant activity in mouse assessed as inhibition of thiosemicarbazide-induced tonic seizure at 50 mg/kg, ip administered 30 mins prior to thiosemicarbazide challenge measured after 2.5 hrs; assay type: functional; conditions: route intraperitoneal; summary of the method: as §4

| SMILES | inhibition in vivo at 50 mg/kg |
| --- | --- |
| NC(=O)N1c2ccccc2C=Cc2ccccc21 [CARBAMAZEPINE] | 0% |

tested on: Mus musculus; assay: Anticonvulsant activity in mouse assessed as reduction of thiosemicarbazide-induced lethality at 50 mg/kg, ip administered 30 mins prior to thiosemicarbazide challenge measured after 2.5 hrs; assay type: functional; set-up: scale not given: the % may be the effect or the level left; conditions: route intraperitoneal

| SMILES | Activity |
| --- | --- |
| NC(=O)N1c2ccccc2C=Cc2ccccc21 [CARBAMAZEPINE] | 0% |
